# Legend:
# [1] = Association constant of compound was evaluated at pH 9; format: ADME
# Method in brief: (§1)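 UV difference spectroscopy: Ac₂-L-Lys-D-Ala-D-Ala was added to antibiotic at 30 μM (initial) in 10% MeOH/sodium phosphate buffer (pH 5 or pH 9). Double-beam spectrophotometer, 4-cm nonthermostated cells, 24 ± 2 °C. ΔA was monitored at 294 nm, and Ka was taken from the slope of a Scatchard plot.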
# Streptococcus pneumoniae = assay: Minimum inhibitory concentration against Streptococcus pneumoniae UC 41 evaluated in vitro; format: functional
# Method in brief: (§2)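 Twofold broth microdilution in Difco Todd-Hewitt broth, final inoculum ~10⁴ cfu/mL, overnight at 37 °C. MIC (μg/mL) was read as the lowest concentration showing no visible growth.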
# Streptococcus pyogenes [2] = assay: Minimum inhibitory concentration against Streptococcus pyogenes C 203 evaluated in vitro; format: functional; method in brief: as §2
# Streptococcus pyogenes [3] = assay: Minimum inhibitory concentration administered subcutaneously against Streptococcus pyogenes C203 in mouse; conditions: sc
# Enterococcus faecalis = assay: Minimum inhibitory concentration against Streptococcus faecalis ATCC 7080 evaluated in vitro; format: functional
# Method in brief: (§3)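 Twofold broth microdilution in Oxoid Iso-Sensitest broth, final inoculum ~10⁴ cfu/mL, overnight at 37 °C. MIC (μg/mL) was read as the lowest concentration with no visible growth. Coagulase-negative staphylococci were identified by API STAPH per Kloos and Schleifer.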
# [4] = test system: Staphylococcus epidermidis; assay: Minimum inhibitory concentration against Staphylococcus epidermis ATCC 12228 evaluated in vitro; format: functional; method in brief: as §3
# Staphylococcus aureus = assay: Minimum inhibitory concentration against Staphylococcus aureus Tour evaluated in vitro; format: functional; method in brief: as §3
# [5] = Association constant of compound was evaluated at pH 5; format: ADME; method in brief: as §1
# [6] = test system: Staphylococcus epidermidis; assay: Minimum inhibitory concentration against Staphylococcus epidermis L1378 evaluated in vitro; format: functional; method in brief: as §3
# Staphylococcus hominis = assay: Minimum inhibitory concentration against Staphylococcus hominis L1070 evaluated in vitro; format: functional; method in brief: as §3
# [7] = test system: Staphylococcus haemolyticus; assay: Minimum inhibitory concentration against Staphylococcus haemolyticus L1520 evaluated in vitro; format: functional; method in brief: as §3
# Staphylococcus simulans [8] = assay: Minimum inhibitory concentration against Staphylococcus simulans L785 evaluated in vitro; format: functional; method in brief: as §3
# Staphylococcus simulans [9] = assay: Minimum inhibitory concentration against Staphylococcus simulans L1142 evaluated in vitro; format: functional; method in brief: as §3
# Staphylococcus warneri = assay: Minimum inhibitory concentration against Staphylococcus warneri L1375 evaluated in vitro; format: functional; method in brief: as §3
# Streptococcus pyogenes [10] = assay: Minimum inhibitory concentration against Streptococcus pyogenes C203 evaluated in vivo(mouse); format: functional
# Method in brief: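 Mice in groups of five were infected intraperitoneally with S. pyogenes C 203, with inoculum set so untreated animals die of septicemia within 48 h. A single subcutaneous treatment was given immediately after infection. ED₅₀ was calculated from the percentage surviving at each dose on day 7.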
# [11] = Streptococcus pneumoniae, read-out: MIC
# [12] = Streptococcus pyogenes, read-out: MIC
# [13] = Staphylococcus epidermidis, ATCC 12228, read-out: MIC
# [14] = Staphylococcus aureus, read-out: MIC
SMILES,Ka [1] [M⁻¹],MIC (Streptococcus pneumoniae; [11]) [µg/mL],MIC (Streptococcus pyogenes [2]; [12]) [µg/mL],ED50 (Streptococcus pyogenes [3]) [mg/kg],MIC (Enterococcus faecalis) [µg/mL],"MIC [4, 13] [µg/mL]",MIC (Staphylococcus aureus; [14]) [µg/mL],Ka [5] [M⁻¹],MIC [6] [µg/mL],MIC (Staphylococcus hominis) [µg/mL],MIC [7] [µg/mL],MIC (Staphylococcus simulans [8]) [µg/mL],MIC (Staphylococcus simulans [9]) [µg/mL],MIC (Staphylococcus warneri) [µg/mL],ED50 (Streptococcus pyogenes [10]) [mg/kg],MIC (Streptococcus pneumoniae) [µg/mL],MIC (Streptococcus pyogenes [2]) [µg/mL],MIC [4] [µg/mL],MIC (Staphylococcus aureus) [µg/mL]
CCCCC/C=C/CCC(=O)N[C@@H]1[C@H](Oc2c3cc4cc2Oc2ccc(cc2Cl)CC2NC(=O)[C@H](N)c5ccc(O)c(c5)Oc5cc(O)cc(c5)C(NC2=O)C(=O)NC4C(=O)NC2C(=O)/N=C(\Cc4ccc(c(Cl)c4)O3)C(=O)N[C@H](C(=O)O)c3cc(O)cc(O[C@H]4O[C@H](CO)[C@@H](O)[C@@H](O)[C@@H]4O)c3-c3cc2ccc3O)O[C@@H](CO)[C@@H](O)[C@@H]1O (some centres not stated),60000,0.063,0.063,0.35,1,0.25,0.5,390000,,,,,,,,,,,
CC(=O)N[C@@H]1[C@H](O[C@@H]2c3ccc(c(Cl)c3)Oc3cc4cc(c3O)Oc3ccc(cc3Cl)C[C@H]3NC(=O)[C@H](N)c5ccc(O)c(c5)Oc5cc(O)cc(c5)[C@H](NC3=O)C(=O)N[C@H]4C(=O)N[C@H]3C(=O)N[C@@H]2C(=O)N[C@H](C(=O)O)c2cc(O)cc(O)c2-c2cc3ccc2O)O[C@@H](CO)[C@@H](O)[C@@H]1O,32000,1,0.5,,1,0.125,0.5,2.6e+06,,,,,,,,,,,
CC(=O)N[C@@H]1[C@H](O[C@@H]2c3ccc(c(Cl)c3)Oc3cc4cc(c3O)Oc3ccc(cc3Cl)C[C@H]3NC(=O)[C@H](N)c5ccc(O)c(c5)Oc5cc(O)cc(c5)[C@H](NC3=O)C(=O)N[C@H]4C(=O)N[C@H]3C(=O)N[C@@H]2C(=O)N[C@H](C(=O)O)c2cc(O)cc(O[C@H]4O[C@H](CO)[C@@H](O)[C@@H](O)[C@@H]4O)c2-c2cc3ccc2O)O[C@@H](CO)[C@@H](O)[C@@H]1O,90000,0.5,0.5,,2,0.25,0.25,1200000,,,,,,,,,,,
N[C@H]1C(=O)NC2Cc3ccc(c(Cl)c3)Oc3cc4cc(c3O)Oc3ccc(cc3Cl)C/C3=N\C(=O)C(NC(=O)C4NC(=O)C(NC2=O)c2cc(O)cc(c2)Oc2cc1ccc2O)c1ccc(O)c(c1)-c1c(O)cc(O)cc1[C@@H](C(=O)O)NC3=O (some centres not stated),,1,1,,,0.125,0.25,100000,0.125,0.125,0.5,0.125,0.125,1,5,,,,
CCCCC/C=C/CCC(=O)N[C@@H]1[C@H](Oc2c3cc4cc2Oc2ccc(cc2Cl)[C@@H](O[C@@H]2O[C@@H](CO)[C@@H](O)[C@H](O)[C@@H]2NC(C)=O)[C@@H]2NC(=O)[C@H](NC(=O)[C@@H]4NC(=O)[C@H]4NC(=O)[C@@H](Cc5ccc(c(Cl)c5)O3)NC(=O)[C@H](N)c3ccc(O)c(c3)Oc3cc(O)cc4c3)c3ccc(O)c(c3)-c3c(O[C@H]4O[C@H](CO)[C@@H](O)[C@@H](O)[C@@H]4O)cc(O)cc3[C@@H](C(=O)O)NC2=O)O[C@@H](CO)[C@@H](O)[C@@H]1O,2.1e+06,0.063,0.063,0.18,0.125,0.25,0.125,1600000,0.5,0.25,4,0.25,0.125,2,,,,,
N[C@H]1C(=O)NC2Cc3ccc(c(Cl)c3)Oc3cc4cc(c3O)Oc3ccc(cc3Cl)C/C3=N\C(=O)C(NC(=O)C4NC(=O)C(NC2=O)c2cc(O)cc(c2)Oc2cc1ccc2O)c1ccc(O)c(c1)-c1c(O[C@H]2O[C@H](CO)[C@@H](O)[C@@H](O)[C@@H]2O)cc(O)cc1[C@@H](C(=O)O)NC3=O (some centres not stated),61000,2,2,5.8,1,0.5,0.25,380000,,,,,,,,,,,
N[C@H]1C(=O)NC2Cc3ccc(c(Cl)c3)Oc3cc4cc(c3O)Oc3ccc(cc3Cl)/C=C3\NC(=O)C(NC(=O)C4NC(=O)C(NC2=O)c2cc(O)cc(c2)Oc2cc1ccc2O)c1ccc(O)c(c1)-c1c(O)cc(O)cc1[C@@H](C(=O)O)NC3=O (stereo in doubt; 4),< 100,,,,,,,< 100,,,,,,,,4,4,0.125,1
N[C@H]1C(=O)NC2Cc3ccc(c(Cl)c3)Oc3cc4cc(c3O)Oc3ccc(cc3Cl)/C=C3\NC(=O)C(NC(=O)C4NC(=O)C(NC2=O)c2cc(O)cc(c2)Oc2cc1ccc2O)c1ccc(O)c(c1)-c1c(O)cc(O)cc1[C@@H](C(=O)O)NC3=O (stereo in doubt; 5),< 100,8,8,,16,,2,,,,,,,,,,,0.5,
N[C@H]1C(=O)N[C@@H]2Cc3ccc(c(Cl)c3)Oc3cc4cc(c3O)Oc3ccc(cc3Cl)[C@@H](O)[C@@H]3NC(=O)[C@H](NC(=O)[C@@H]4NC(=O)[C@@H](NC2=O)c2cc(O)cc(c2)Oc2cc1ccc2O)c1ccc(O)c(c1)-c1c(O)cc(O)cc1[C@@H](C(=O)O)NC3=O [TEICOPLANIN AGLYCON],30000,0.125,0.125,0.95,0.125,0.016,0.063,2.5e+06,0.063,0.063,0.125,0.063,0.063,0.25,,,,,

# Source: ChEMBL document CHEMBL1124656, “Synthesis and biological evaluation of de(acetylglucosaminyl)didehydrodeoxy derivatives of teicoplanin antibodies” (J Med Chem, 1989)
